Data on one molecule can be found in ChEMBL document CHEMBL4014345, “Development of Selective Clk1 and -4 Inhibitors for Cellular Depletion of Cancer-Relevant Proteins” (J Med Chem, 2017).

Test [1] deals with T1, Dual specificity protein kinase CLK1/CLK4 (Homo sapiens, UniProt Q9HAZ1+P49759). Description: Inhibition of CLK1/4 in human T24 cells assessed as down regulation of EGFR expression at 10 uM after 3 days by Western blot analysis relative to control. In kind it is cell-based. The method in brief:
(§1)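 T24 or MDA-MB-231 cells were grown in DMEM to 70% confluency. The medium was replaced with compound diluted in DMEM, and cells were kept 3 days. Total protein was immunoblotted with monoclonal antibodies in 3% BSA/PBS against EGFR, p70S6K α, PARP-1, ERK2, HDAC1, CD44, PCNA and GRP94.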
A general note: In western blotting, separated proteins are transferred to a membrane and probed.

For test [2], the target named is T1, Dual specificity protein kinase CLK1/CLK4. The experiment in a line: Inhibition of CLK1/4 in human T24 cells assessed as down regulation of EGFR expression at 5 uM after 3 days by Western blot analysis relative to control. In kind it is cell-based. The essentials:
as §1

Test [3] addresses Dual specificity protein kinase CLK1 (Homo sapiens, UniProt P49759). Description: Inhibition of recombinant human GST-tagged Clk1 expressed in Escherichia coli at 100 nM using RS repeat substrate peptide after 15 mins in presence of [gamma-32]-ATP.
The test system of a further test is T-24. The experiment in a line: Cytotoxicity against human T24 cells assessed as growth inhibition after 5 days by MTT assay. It is filed as functional. Conditions: T-24, 120 h. The essentials:
(§2)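 They were seeded at 5000 cells per well onto compound or DMSO (0.2% final). Plates were kept 5 days at 37 °C in 5% CO2 with no medium change, then read by MTT.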

Another test relates to MDA-MB-231. The experiment in a line: Cytotoxicity against human MDA-MB-231 cells assessed as growth inhibition after 5 days by MTT assay. It is filed as functional. The settings on record: MDA-MB-231, 120 h. The method in brief:
as §2
Background: Tetrazolium dyes change colour on reduction, which living cells bring about.

Test [4] addresses T1, Dual specificity protein kinase CLK1/CLK4. The experiment in a line: Inhibition of CLK1/4 in human T24 cells assessed as down regulation of EGFR expression after 3 days by Western blot analysis. It is filed as cell-based. The method in brief: as §1
For test [5] the target is unchanged. Description: Inhibition of CLK1/4 in human T24 cells assessed as down regulation of HDAC1 expression after 3 days by Western blot analysis. In kind it is cell-based. The method in brief:
as §1

The target is the same in test [6]. The experiment in a line: Inhibition of CLK1/4 in human MDA-MB-231 cells assessed as down regulation of EGFR expression after 3 days by Western blot analysis. In kind it is cell-based. The method in brief: as §1
For test [7] the target is unchanged. The experiment in a line: Inhibition of CLK1/4 in human MDA-MB-231 cells assessed as down regulation of S6 kinase expression after 3 days by Western blot analysis. It is filed as cell-based. The method in brief:
as §1

For test [8] the target is unchanged. The experiment in a line: Inhibition of CLK1/4 in human T24 cells assessed as down regulation of EGFR expression at 15 uM after 3 days by Western blot analysis relative to control. It is filed as cell-based. The essentials:
as §1

Test [9] shares this target. The experiment in a line: Inhibition of CLK1/4 in human T24 cells assessed as down regulation of HDAC1 expression at 10 uM after 3 days by Western blot analysis relative to control. In kind it is cell-based. The method in brief: as §1
For test [10] the target is unchanged. The experiment in a line: Inhibition of CLK1/4 in human T24 cells assessed as down regulation of HDAC1 expression at 5 uM after 3 days by Western blot analysis relative to control. It is filed as cell-based. The method in brief:
as §1

Test [11] has the same target. Description: Inhibition of CLK1/4 in human T24 cells assessed as down regulation of HDAC1 expression at 15 uM after 3 days by Western blot analysis relative to control. It is filed as cell-based. The method in brief: as §1
Test [12] shares this target. The experiment in a line: Inhibition of CLK1/4 in human MDA-MB-231 cells assessed as down regulation of EGFR expression at 20 uM after 3 days by Western blot analysis relative to control. It is filed as cell-based. The method in brief: as §1
The target is the same in test [13]. Description: Inhibition of CLK1/4 in human MDA-MB-231 cells assessed as down regulation of EGFR expression at 10 uM after 3 days by Western blot analysis relative to control. It is filed as cell-based. The essentials:
as §1

Test [14] has the same target. The experiment in a line: Inhibition of CLK1/4 in human MDA-MB-231 cells assessed as down regulation of EGFR expression at 2.5 uM after 3 days by Western blot analysis relative to control. It is filed as cell-based. The method in brief: as §1
For test [15] the target is unchanged. Description: Inhibition of CLK1/4 in human MDA-MB-231 cells assessed as down regulation of EGFR expression at 5 uM after 3 days by Western blot analysis relative to control. It is filed as cell-based. The essentials:
as §1

Test [16] has the same target. The experiment in a line: Inhibition of CLK1/4 in human MDA-MB-231 cells assessed as down regulation of S6 kinase expression at 20 uM after 3 days by Western blot analysis relative to control. In kind it is cell-based. The method in brief:
as §1

Test [17] has the same target. The experiment in a line: Inhibition of CLK1/4 in human MDA-MB-231 cells assessed as down regulation of S6 kinase expression at 10 uM after 3 days by Western blot analysis relative to control. In kind it is cell-based. The essentials: as §1
Test [18] has the same target. Description: Inhibition of CLK1/4 in human MDA-MB-231 cells assessed as down regulation of S6 kinase expression at 2.5 uM after 3 days by Western blot analysis relative to control. In kind it is cell-based. The method in brief:
as §1

Test [19] has the same target. Description: Inhibition of CLK1/4 in human MDA-MB-231 cells assessed as down regulation of S6 kinase expression at 5 uM after 3 days by Western blot analysis relative to control. In kind it is cell-based. The essentials:
as §1

Some results are limits rather than exact numbers.

Sequence of Dual specificity protein kinase CLK1 (P49759 whole entry, looked up): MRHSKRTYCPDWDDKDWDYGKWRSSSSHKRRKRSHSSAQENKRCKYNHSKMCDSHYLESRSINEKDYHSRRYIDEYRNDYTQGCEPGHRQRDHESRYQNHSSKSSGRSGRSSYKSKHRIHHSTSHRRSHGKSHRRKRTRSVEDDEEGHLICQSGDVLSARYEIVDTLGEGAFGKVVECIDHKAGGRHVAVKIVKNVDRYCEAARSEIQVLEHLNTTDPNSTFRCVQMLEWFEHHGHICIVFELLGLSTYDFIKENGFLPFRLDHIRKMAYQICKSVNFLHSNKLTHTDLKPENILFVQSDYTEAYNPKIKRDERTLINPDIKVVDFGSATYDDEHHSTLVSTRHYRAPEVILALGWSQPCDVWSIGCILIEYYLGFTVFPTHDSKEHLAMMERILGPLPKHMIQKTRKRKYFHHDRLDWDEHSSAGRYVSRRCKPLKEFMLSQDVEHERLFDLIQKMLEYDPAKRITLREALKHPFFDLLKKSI

A word on the inhibition: it is the relative decrease from the control value, in per cent. As usually defined, the GI50 is the concentration that inhibits growth by half. For orientation: IC50 means the concentration that inhibits the measured activity by half. As for `COc1ccc2sc(C(=O)NCc3cccc(F)c3)cc2c1`, the inhibition in test [1] was 32.9%; in [2], 26%; in [3] it was 33.9%; in test [8], 36.6%; in test [9], 16.1%; in [10], 13.7%. For the same molecule, the inhibition in test [11] amounted to 0%; in [12], 25.1%; in [13] it was 30.9%; in [14], 13.1%; in test [15] it was 36.7%; in test [16] it was 10.9%. Further, the inhibition turned out to be 8% in test [17], 0% in test [18] and 7.8% in [19]. For the same molecule, the 50% growth inhibitory concentration (GI50) in the test on T-24 and in the test with MDA-MB-231 was more than 40 µM in each case. The IC50 was more than 15 µM in test [4], more than 15 µM in test [5], more than 20 µM in [6] and more than 20 µM in test [7].
